Test results: ChEMBL document CHEMBL3272325, “Structure-activity relationships of dimeric Catharanthus alkaloids. 1. Deacetylvinblastine amide (vindesine) sulfate” (J Med Chem, 1978)
Active and inactive are the calls of the source. No cut-off for these calls is given here.

Key:
B16 [1] = test: Antitumor activity against mouse B16 cells allografted in B6D2F1 mouse assessed as increase in life span at 1.08 mg/kg/day, ip administered on day 1, 5 and 9 measured for 56 days relative to untreated control; type: functional; details: route intraperitoneal
In short: (§1)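 Male B6D2F1 mice implanted ip on day 0 with 0.25 mL of a 20% (w/v) B16 melanoma brei. Alkaloid sulfate salts given ip on days 1, 5, 9 or on days 5, 9, 13, groups of 10, against 30 untreated controls. Read-outs: median survival time with range of individual deaths, and percent increase in life span, with survivors counted on day 56.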

[2] = Antitumor activity against mouse Ridgeway osteogenic sarcoma cells allografted in mouse at 0.1 to 0.35 mg/kg/day, ip; type: functional; details: route intraperitoneal
In short: (§2)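 Sulfate salts given ip on days 1-9 against ROS and GLS in mice; tumor growth scored as percent inhibition versus controls (+++ = 75-100%, ++ = 50-75%, ± = under 25%).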

P388 [3] = test: Antitumor activity against mouse P388 cells allografted in mouse assessed as survival at 4 mg/kg/day after 1 day; type: functional, organism-based
In short: (§3)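 P388 ascites implanted ip in mice; sulfate salts dosed either daily or as a single dose on day 1, 10 animals per group. Survivors per total were recorded, median life span was calculated using all deaths and survivors, and percent increase of life span was reported.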

B16 [4] = test: Antitumor activity against mouse B16 cells allografted in B6D2F1 mouse assessed as mean survival time at 0.648 mg/kg/day, ip administered on day 5, 9 and 13 (reference value: 20.0 days); type: functional; details: route intraperitoneal; in short: as §1
P388 [5] = test: Antitumor activity against mouse P388 cells allografted in mouse assessed as increase in life span at 6 mg/kg/day, ip after 1 day; type: functional; details: 24 h, route intraperitoneal
In short: (§4)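 P388 ascites implanted ip in mice, 10 animals per group. Sulfate salts given ip either daily on days 1-9 or as a single dose on day 1. Median life span was calculated using all deaths and survivors. Percent increase in life span was taken over untreated controls. The highest nontoxic dose was noted.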

P388 [6] = test: Antitumor activity against mouse P388 cells allografted in mouse assessed as increase in life span at 0.6 mg/kg/day, ip administered from day 1 to day 9 relative to untreated control; type: functional; details: route intraperitoneal; in short: as §4
P388 [7] = test: Antitumor activity against mouse P388 cells allografted in mouse assessed as increase in life span at 0.4 mg/kg/day, ip administered from day 1 to day 9 relative to untreated control; type: functional; details: route intraperitoneal; in short: as §4
B16 [8] = test: Antitumor activity against mouse B16 cells allografted in B6D2F1 mouse assessed as increase in life span at 0.648 mg/kg/day, ip administered on day 1, 5 and 9 measured for 56 days relative to untreated control; type: functional; details: route intraperitoneal; in short: as §1
B16 [9] = test: Antitumor activity against mouse B16 cells allografted in B6D2F1 mouse assessed as mean survival time at 3 mg/kg/day, ip administered on day 1, 5 and 9 (reference value: 20.0 days); type: functional; details: route intraperitoneal; in short: as §1
P388 [10] = test: Antitumor activity against mouse P388 cells allografted in mouse assessed as increase in life span at 0.27 mg/kg/day, ip administered from day 1 to day 9 relative to untreated control; type: functional; details: route intraperitoneal; in short: as §4
B16 [11] = test: Antitumor activity against mouse B16 cells allografted in B6D2F1 mouse assessed as mean survival time at 0.389 mg/kg/day, ip administered on day 1, 5 and 9 (reference value: 20.0 days); type: functional; details: route intraperitoneal; in short: as §1
B16 [12] = test: Antitumor activity against mouse B16 cells allografted in B6D2F1 mouse assessed as increase in life span at 3 mg/kg/day, ip administered on day 1, 5 and 9 measured for 56 days relative to untreated control; type: functional; details: route intraperitoneal; in short: as §1
[13] = Toxicity in ip dosed mouse allografted with mouse P1534(J) cells administered from day 1 to day 9; type: organism-based; details: in vivo, read-out: MNTD
In short: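 P1534(J) leukemia implanted subcutaneously in mice. Sulfate salts given ip daily on days 1-9. Read-out was percent inhibition of tumor growth relative to untreated controls. The highest nontoxic dose was recorded.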

B16 [14] = test: Antitumor activity against mouse B16 cells allografted in B6D2F1 mouse assessed as mean survival time at 0.648 mg/kg/day, ip administered on day 1, 5 and 9 (reference value: 20.0 days); type: functional; details: route intraperitoneal; in short: as §1
B16 [15] = test: Antitumor activity against mouse B16 cells allografted in B6D2F1 mouse assessed as increase in life span at 1.8 mg/kg/day, ip administered on day 1, 5 and 9 measured for 56 days relative to untreated control; type: functional; details: route intraperitoneal; in short: as §1
B16 [16] = test: Antitumor activity against mouse B16 cells allografted in B6D2F1 mouse assessed as mean survival time at 0.389 mg/kg/day, ip administered on day 5, 9 and 13 (reference value: 20.0 days); type: functional; details: route intraperitoneal; in short: as §1
P388 [17] = test: Antitumor activity against mouse P388 cells allografted in mouse assessed as increase in life span at 9 mg/kg/day, ip after 1 day; type: functional; details: 24 h, route intraperitoneal; in short: as §4
[18] = Acute toxicity in ip dosed mouse; type: organism-based; details: in vivo
P388 [19] = test: Antitumor activity against mouse P388 cells allografted in mouse assessed as increase in life span at 2.7 mg/kg/day, ip after 1 day; type: functional; details: 24 h, route intraperitoneal; in short: as §4
B16 [20] = test: Antitumor activity against mouse B16 cells allografted in B6D2F1 mouse assessed as mean survival time at 1.8 mg/kg/day, ip administered on day 5, 9 and 13 (reference value: 20.0 days); type: functional; details: route intraperitoneal; in short: as §1
P388 [21] = test: Antitumor activity against mouse P388 cells allografted in mouse assessed as survival at 2.7 mg/kg/day after 1 day; type: functional, organism-based; in short: as §3
B16 [22] = test: Antitumor activity against mouse B16 cells allografted in B6D2F1 mouse assessed as mean survival time at 1.08 mg/kg/day, ip administered on day 5, 9 and 13 (reference value: 20.0 days); type: functional; details: route intraperitoneal; in short: as §1
[23] = Toxicity in ip dosed mouse allografted with mouse p388 cells after 1 day; type: organism-based; details: in vivo, read-out: MNTD; in short: as §4
B16 [24] = test: Antitumor activity against mouse B16 cells allografted in B6D2F1 mouse assessed as increase in life span at 1.08 mg/kg/day, ip administered on day 5, 9 and 13 measured for 56 days relative to untreated control; type: functional; details: route intraperitoneal; in short: as §1
B16 [25] = test: Antitumor activity against mouse B16 cells allografted in B6D2F1 mouse assessed as mean survival time at 1.8 mg/kg/day, ip administered on day 1, 5 and 9 (reference value: 20.0 days); type: functional; details: route intraperitoneal; in short: as §1
[26] = Antitumor activity against mouse Gardner lymphosarcoma cell allografted in mouse at 0.1 to 0.35 mg/kg/day, ip; type: functional; details: route intraperitoneal; in short: as §2
[27] = Toxicity in ip dosed mouse allografted with mouse p388 cells administered from day 1 to day 9; type: organism-based; details: in vivo, read-out: MNTD; in short: as §4
[28] = Antitumor activity against mouse P1534(J) cells allografted in mouse assessed as tumor growth inhibition at 0.35 mg/kg/day, ip administered from day 1 to day 9 relative to unreated control; type: functional; details: P1534J, route intraperitoneal, read-out: TGI
In short: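 P1534(J) leukemia implanted subcutaneously in mice; sulfate salts given ip on days 1-9. Read-out is percent inhibition of tumor growth versus untreated controls.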

B16 [29] = test: Antitumor activity against mouse B16 cells allografted in B6D2F1 mouse assessed as mean survival time at 3 mg/kg/day, ip administered on day 5, 9 and 13 (reference value: 20.0 days); type: functional; details: route intraperitoneal; in short: as §1
B16 [30] = test: Antitumor activity against mouse B16 cells allografted in B6D2F1 mouse assessed as increase in life span at 1.8 mg/kg/day, ip administered on day 5, 9 and 13 measured for 56 days relative to untreated control; type: functional; details: route intraperitoneal; in short: as §1
B16 [31] = test: Antitumor activity against mouse B16 cells allografted in B6D2F1 mouse assessed as increase in life span at 3 mg/kg/day, ip administered on day 5, 9 and 13 measured for 56 days relative to untreated control; type: functional; details: route intraperitoneal; in short: as §1
P388 [32] = test: Antitumor activity against mouse P388 cells allografted in mouse assessed as survival at 0.4 mg/kg/day administered from day 1 to day 9; type: functional, organism-based; in short: as §3
B16 [33] = test: Antitumor activity against mouse B16 cells allografted in B6D2F1 mouse assessed as increase in life span at 0.389 mg/kg/day, ip administered on day 1, 5 and 9 measured for 56 days relative to untreated control; type: functional; details: route intraperitoneal; in short: as §1
[34] = Acute toxicity in rat; type: organism-based; details: in vivo
B16 [35] = test: Antitumor activity against mouse B16 cells allografted in B6D2F1 mouse assessed as increase in life span at 0.389 mg/kg/day, ip administered on day 5, 9 and 13 measured for 56 days relative to untreated control; type: functional; details: route intraperitoneal; in short: as §1
B16 [36] = test: Antitumor activity against mouse B16 cells allografted in B6D2F1 mouse assessed as increase in life span at 0.648 mg/kg/day, ip administered on day 5, 9 and 13 measured for 56 days relative to untreated control; type: functional; details: route intraperitoneal; in short: as §1
B16 [37] = test: Antitumor activity against mouse B16 cells allografted in B6D2F1 mouse assessed as mean survival time at 1.08 mg/kg/day, ip administered on day 1, 5 and 9 (reference value: 20.0 days); type: functional; details: route intraperitoneal; in short: as §1
P388 [38] = test: Antitumor activity against mouse P388 cells allografted in mouse assessed as increase in life span at 0.9 mg/kg/day, ip administered from day 1 to day 9 relative to untreated control; type: functional; details: route intraperitoneal; in short: as §4
P388 [39] = test: Antitumor activity against mouse P388 cells allografted in mouse assessed as increase in life span at 4 mg/kg/day, ip after 1 day; type: functional; details: 24 h, route intraperitoneal; in short: as §4

Q: Which results are given for CC[C@]1(O)C[C@@H]2CN(CCc3c([nH]c4ccccc34)[C@@](C(=O)OC)(c3cc4c(cc3OC)N(C)[C@H]3[C@@](O)(C(=O)OC)[C@H](OC(C)=O)[C@]5(CC)C=CCN6CC[C@]43[C@@H]65)C2)C1.O=S(=O)(O)O [VINBLASTINE SULFATE]?
A: ILS at 1.08 mg/kg/day (B16 [1]): 78%; TGI [2]: <25%; Activity (P388 [3]): inactive; MST (B16 [4]): 28 days; ILS at 6 mg/kg/day (P388 [5]): 109%; ILS at 0.6 mg/kg/day (P388 [6]): > 263%; ILS at 0.4 mg/kg/day (P388 [7]): 72%; ILS at 0.648 mg/kg/day (B16 [8]): 68%; MST (B16 [9]): 40.5 days; ILS at 0.27 mg/kg/day (P388 [10]): 131%; MST (B16 [11]): 32 days; ILS at 3 mg/kg/day (B16 [12]): 102%; MTD [13]: 0.35 mg/kg/day; MST (B16 [14]): 33.5 days; ILS at 1.8 mg/kg/day (B16 [15]): 92%; MST (B16 [16]): 22.5 days; ILS at 9 mg/kg/day (P388 [17]): 127%; LD50 [18]: 10 mg/kg; ILS at 2.7 mg/kg/day (P388 [19]): 81%; MST (B16 [20]): 25 days; Activity (P388 [21]): inactive; MST (B16 [22]): 27.5 days; MTD at 24 h [23]: 9 mg/kg/day; ILS at 1.08 mg/kg/day (B16 [24]): 39%; MST (B16 [25]): 38.5 days; TGI [26]: <25%; MTD [27]: 0.9 mg/kg/day; inhibition in vivo at 0.35 mg/kg/day [28]: 54%; MST (B16 [29]): 32.5 days; ILS at 1.8 mg/kg/day (B16 [30]): 25%; ILS at 3 mg/kg/day (B16 [31]): 62%; Activity (P388 [32]): inactive; ILS at 0.389 mg/kg/day (B16 [33]): 60%; LD50 [34]: 2.9 mg/kg; ILS at 0.389 mg/kg/day (B16 [35]): 12%; ILS at 0.648 mg/kg/day (B16 [36]): 40%; MST (B16 [37]): 35.5 days; ILS at 0.9 mg/kg/day (P388 [38]): 109%; ILS at 4 mg/kg/day (P388 [39]): 95%
